The values that follow come from ChEMBL document CHEMBL1142269, “Imidazo[4,5-c]quinolines as inhibitors of the PI3K/PKB-pathway” (Bioorg Med Chem Lett, 2008).

Assay [1] can be described thus: Antiproliferative activity against human U87MG cells. In kind it is functional, cell-based, U-87MG ATCC. The note with it: U-87 MG. In short, it runs like this: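 Antiproliferation run in vitro on U87MG cells; potency expressed as EC50.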
In assay [2] the target is T1, 3-phosphoinositide-dependent protein kinase 1 (Homo sapiens, UniProt O15530).
T1 sequence (O15530 whole entry): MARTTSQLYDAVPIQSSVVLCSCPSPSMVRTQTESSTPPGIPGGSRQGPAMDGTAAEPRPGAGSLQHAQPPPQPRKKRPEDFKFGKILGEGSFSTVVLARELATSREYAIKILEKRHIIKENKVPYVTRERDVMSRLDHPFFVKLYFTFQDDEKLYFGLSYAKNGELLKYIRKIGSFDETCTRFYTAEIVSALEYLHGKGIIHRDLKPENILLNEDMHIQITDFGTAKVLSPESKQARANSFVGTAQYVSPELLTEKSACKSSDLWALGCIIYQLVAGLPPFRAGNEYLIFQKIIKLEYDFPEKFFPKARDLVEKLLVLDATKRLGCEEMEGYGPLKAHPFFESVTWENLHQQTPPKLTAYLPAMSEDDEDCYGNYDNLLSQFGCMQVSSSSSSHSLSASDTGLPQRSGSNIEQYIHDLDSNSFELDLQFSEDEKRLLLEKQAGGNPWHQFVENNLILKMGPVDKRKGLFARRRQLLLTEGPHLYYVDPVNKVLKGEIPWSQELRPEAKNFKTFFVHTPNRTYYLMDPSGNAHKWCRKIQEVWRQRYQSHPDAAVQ
In words: Inhibition of PDK1. The method, boiled down:
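Biochemical PDK1 enzymatic activity assay at 10 µM ATP; IC50 determined.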

Assay [3] can be described thus: Antitumor activity in athymic mouse bearing human PC3M tumor assessed as reduction of tumor growth at 75 mg/kg, po bid after 15 days. Format: functional, PC-3M. On the set-up: scale not given: the % may be the effect or the level left. The method, boiled down: (§1)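 PC3M tumour-bearing mice, compound formulated in NMP/PEG300, given orally twice per day at 50 or 75 mg/kg. Tumour volume read on day 15. T/C = mean difference of treated group ÷ mean difference of vehicle-treated control group × 100.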

For assay [4], the target named is Phosphatidylinositol 4,5-bisphosphate 3-kinase catalytic subunit gamma isoform (Homo sapiens, UniProt P48736). In words: Inhibition of PI3K p110gamma.
Chain of Phosphatidylinositol 4,5-bisphosphate 3-kinase catalytic subunit gamma isoform (P48736 whole entry, canonical isoform): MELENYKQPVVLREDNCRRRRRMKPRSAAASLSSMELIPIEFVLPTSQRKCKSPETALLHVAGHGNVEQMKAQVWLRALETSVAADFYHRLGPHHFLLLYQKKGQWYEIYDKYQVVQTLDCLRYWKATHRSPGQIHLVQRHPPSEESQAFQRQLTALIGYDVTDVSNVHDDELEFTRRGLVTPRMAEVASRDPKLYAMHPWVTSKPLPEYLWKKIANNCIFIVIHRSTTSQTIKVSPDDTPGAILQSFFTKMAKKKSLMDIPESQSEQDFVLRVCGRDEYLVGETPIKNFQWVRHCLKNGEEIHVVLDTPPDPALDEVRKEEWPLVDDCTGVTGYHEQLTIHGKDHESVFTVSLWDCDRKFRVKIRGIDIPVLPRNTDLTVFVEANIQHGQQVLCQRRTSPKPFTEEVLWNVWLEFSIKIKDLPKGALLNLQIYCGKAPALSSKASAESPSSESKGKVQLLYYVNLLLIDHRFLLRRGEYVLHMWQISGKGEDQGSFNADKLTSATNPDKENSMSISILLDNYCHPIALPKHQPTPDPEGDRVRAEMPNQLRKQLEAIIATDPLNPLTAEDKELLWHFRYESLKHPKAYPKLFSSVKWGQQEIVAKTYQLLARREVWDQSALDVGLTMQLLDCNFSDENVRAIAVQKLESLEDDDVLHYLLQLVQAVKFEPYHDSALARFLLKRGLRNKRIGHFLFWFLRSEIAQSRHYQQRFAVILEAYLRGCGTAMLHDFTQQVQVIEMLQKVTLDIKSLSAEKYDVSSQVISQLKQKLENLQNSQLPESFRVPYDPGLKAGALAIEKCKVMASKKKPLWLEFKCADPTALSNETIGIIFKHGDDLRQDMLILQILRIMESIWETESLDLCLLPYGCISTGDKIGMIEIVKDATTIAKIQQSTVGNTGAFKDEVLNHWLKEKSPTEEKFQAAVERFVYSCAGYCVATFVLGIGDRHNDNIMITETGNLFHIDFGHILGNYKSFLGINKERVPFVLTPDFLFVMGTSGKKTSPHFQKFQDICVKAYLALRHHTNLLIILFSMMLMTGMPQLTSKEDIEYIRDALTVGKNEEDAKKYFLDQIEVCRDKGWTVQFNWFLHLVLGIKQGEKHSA
Assay [5] in a line: Antitumor activity in athymic mouse bearing human PC3M tumor assessed as reduction of tumor growth at 50 mg/kg, po bid after 15 days. Format: functional, PC-3M. On the set-up: scale not given: the % may be the effect or the level left. In short, it runs like this:
as §1

The target of assay [6] is Phosphatidylinositol 4,5-bisphosphate 3-kinase catalytic subunit beta isoform (Homo sapiens, UniProt P42338). In words: Inhibition of PI3K p110beta.
Chain of Phosphatidylinositol 4,5-bisphosphate 3-kinase catalytic subunit beta isoform (P42338 whole entry, canonical isoform): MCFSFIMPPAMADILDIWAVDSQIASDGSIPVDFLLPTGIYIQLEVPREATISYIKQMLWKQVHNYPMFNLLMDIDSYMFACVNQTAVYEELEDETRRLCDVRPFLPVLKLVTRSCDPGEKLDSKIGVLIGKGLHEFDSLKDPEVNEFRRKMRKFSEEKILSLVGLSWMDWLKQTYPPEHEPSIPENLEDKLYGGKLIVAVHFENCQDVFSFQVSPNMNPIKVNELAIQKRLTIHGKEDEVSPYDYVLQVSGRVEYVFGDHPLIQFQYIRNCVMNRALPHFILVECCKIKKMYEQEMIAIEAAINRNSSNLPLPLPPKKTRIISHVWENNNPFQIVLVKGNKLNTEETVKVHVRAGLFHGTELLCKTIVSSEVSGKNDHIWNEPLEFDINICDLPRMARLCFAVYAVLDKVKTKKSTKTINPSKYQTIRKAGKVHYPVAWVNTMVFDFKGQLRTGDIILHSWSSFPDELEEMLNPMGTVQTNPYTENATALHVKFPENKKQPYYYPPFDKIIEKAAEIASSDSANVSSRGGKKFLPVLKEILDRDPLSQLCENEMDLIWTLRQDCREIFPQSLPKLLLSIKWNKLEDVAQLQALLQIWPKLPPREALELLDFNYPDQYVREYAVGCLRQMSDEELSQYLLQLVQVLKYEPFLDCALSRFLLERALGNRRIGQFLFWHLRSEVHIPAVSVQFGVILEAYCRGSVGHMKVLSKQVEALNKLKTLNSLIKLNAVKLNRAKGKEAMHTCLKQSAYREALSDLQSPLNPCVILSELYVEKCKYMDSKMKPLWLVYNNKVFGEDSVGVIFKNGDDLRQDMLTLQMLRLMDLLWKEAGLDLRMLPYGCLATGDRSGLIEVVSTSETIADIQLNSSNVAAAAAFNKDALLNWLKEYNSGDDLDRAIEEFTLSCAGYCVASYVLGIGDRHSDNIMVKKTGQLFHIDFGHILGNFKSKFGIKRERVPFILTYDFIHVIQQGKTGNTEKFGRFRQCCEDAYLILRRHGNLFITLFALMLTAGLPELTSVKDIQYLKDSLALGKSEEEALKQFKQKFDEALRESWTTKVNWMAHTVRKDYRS
Assay [7] deals with T2, Phosphatidylinositol 4,5-bisphosphate 3-kinase catalytic subunit delta isoform (Homo sapiens, UniProt O00329).
T2 sequence (O00329 whole entry): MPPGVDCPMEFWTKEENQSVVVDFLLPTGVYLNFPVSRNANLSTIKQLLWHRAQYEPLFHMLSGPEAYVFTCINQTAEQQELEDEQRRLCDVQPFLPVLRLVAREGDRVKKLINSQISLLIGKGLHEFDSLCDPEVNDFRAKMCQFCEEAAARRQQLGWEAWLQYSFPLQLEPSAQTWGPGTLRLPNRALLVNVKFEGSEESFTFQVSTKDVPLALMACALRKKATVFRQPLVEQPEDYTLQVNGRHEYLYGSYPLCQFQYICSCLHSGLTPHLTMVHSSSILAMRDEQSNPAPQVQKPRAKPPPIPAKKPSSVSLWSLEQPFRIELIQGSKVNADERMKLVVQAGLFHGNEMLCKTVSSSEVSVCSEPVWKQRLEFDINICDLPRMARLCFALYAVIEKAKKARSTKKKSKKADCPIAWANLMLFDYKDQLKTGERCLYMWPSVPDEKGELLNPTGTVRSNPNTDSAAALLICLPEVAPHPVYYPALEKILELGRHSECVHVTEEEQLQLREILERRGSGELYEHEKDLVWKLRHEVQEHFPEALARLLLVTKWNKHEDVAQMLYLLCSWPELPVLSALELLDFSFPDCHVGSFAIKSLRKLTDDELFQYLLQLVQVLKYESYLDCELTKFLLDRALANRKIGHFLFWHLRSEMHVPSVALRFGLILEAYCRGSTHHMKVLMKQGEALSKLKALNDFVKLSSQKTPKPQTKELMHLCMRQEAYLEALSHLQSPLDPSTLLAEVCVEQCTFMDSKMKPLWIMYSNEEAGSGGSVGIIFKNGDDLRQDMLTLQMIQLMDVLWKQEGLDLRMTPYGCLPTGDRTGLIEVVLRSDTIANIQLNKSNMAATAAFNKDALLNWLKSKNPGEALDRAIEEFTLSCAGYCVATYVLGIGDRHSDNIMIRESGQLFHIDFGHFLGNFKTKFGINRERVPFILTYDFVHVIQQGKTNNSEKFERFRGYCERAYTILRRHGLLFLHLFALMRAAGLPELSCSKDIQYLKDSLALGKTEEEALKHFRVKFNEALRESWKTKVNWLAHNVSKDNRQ
In words: Inhibition of PI3K p110delta.

The target in assay [8] is Phosphatidylinositol 4,5-bisphosphate 3-kinase catalytic subunit alpha isoform (Homo sapiens, UniProt P42336). In words: Inhibition of PI3K p110alpha.
Chain of Phosphatidylinositol 4,5-bisphosphate 3-kinase catalytic subunit alpha isoform (P42336 whole entry, canonical isoform): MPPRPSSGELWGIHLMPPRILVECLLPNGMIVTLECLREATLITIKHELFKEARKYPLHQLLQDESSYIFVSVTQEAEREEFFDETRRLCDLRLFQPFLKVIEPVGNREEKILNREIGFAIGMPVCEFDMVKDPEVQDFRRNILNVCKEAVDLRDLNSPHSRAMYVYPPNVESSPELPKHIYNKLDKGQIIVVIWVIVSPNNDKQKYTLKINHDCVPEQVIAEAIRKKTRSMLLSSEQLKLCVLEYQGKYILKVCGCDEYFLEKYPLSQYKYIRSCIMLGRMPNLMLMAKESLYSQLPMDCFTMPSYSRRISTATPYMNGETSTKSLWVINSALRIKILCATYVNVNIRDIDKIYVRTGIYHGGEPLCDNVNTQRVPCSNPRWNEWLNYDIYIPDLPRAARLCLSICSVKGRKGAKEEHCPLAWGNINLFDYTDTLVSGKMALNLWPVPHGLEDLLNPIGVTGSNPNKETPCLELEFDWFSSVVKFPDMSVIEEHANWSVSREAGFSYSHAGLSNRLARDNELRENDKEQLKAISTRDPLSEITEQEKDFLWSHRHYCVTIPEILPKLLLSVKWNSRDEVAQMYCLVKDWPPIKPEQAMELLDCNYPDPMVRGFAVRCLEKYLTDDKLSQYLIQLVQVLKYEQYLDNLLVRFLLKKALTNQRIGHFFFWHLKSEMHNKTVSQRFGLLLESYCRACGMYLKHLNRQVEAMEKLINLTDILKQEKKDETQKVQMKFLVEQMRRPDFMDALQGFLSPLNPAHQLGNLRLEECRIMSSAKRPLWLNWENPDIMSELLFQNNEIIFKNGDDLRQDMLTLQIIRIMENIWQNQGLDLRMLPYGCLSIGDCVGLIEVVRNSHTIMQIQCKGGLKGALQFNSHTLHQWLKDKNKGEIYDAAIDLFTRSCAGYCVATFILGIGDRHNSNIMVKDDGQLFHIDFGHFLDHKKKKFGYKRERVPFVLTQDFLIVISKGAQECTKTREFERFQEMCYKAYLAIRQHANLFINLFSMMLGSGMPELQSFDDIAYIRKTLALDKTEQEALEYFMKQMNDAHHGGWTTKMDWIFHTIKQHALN
Assay [9] can be described thus: Antitumor activity in mouse bearing human PC3M tumor assessed as reduction of tumor growth at 60 mg/kg, po bid after 27 days. The arrangement: scale not given: the % may be the effect or the level left. In kind it is functional, PC-3M. The method, boiled down: (§2)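 PC3M tumour-bearing mice, oral dosing twice per day at 50 or 60 mg/kg in NMP/PEG300 vehicle. T/C taken on day 27 as mean difference of treated group over mean difference of vehicle control, ×100. Significance by one-way ANOVA followed by post hoc Dunnett's test versus control.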

Assay [10] can be described thus: Antitumor activity in mouse bearing human PC3M tumor assessed as reduction of tumor growth at 50 mg/kg, po bid after 27 days. Format: functional, PC-3M. On the set-up: scale not given: the % may be the effect or the level left. In short, it runs like this:
as §2

Assay [11] addresses RAC-alpha serine/threonine-protein kinase (Homo sapiens) (UniProt P31749). Description: Inhibition of PKB at 10 uM.
A short description of assay [12]: Inhibition of PKA at 10 uM.

SMILES strings stand for the structures.

Chain of RAC-alpha serine/threonine-protein kinase (Homo sapiens) (P31749 whole entry): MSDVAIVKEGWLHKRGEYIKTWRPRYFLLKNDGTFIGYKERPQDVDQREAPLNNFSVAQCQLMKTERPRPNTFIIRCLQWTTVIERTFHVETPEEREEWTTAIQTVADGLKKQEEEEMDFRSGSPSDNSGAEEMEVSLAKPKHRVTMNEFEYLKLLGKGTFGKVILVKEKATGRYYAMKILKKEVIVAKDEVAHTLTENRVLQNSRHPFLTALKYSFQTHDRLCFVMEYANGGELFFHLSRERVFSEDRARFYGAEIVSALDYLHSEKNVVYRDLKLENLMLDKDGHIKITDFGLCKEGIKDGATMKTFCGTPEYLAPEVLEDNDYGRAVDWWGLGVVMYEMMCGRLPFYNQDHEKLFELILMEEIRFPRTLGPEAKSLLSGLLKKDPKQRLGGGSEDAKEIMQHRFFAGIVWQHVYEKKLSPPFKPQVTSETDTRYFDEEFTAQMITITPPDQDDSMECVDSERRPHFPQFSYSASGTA

`Cc1nc2cnc3ccc(C#Cc4cccnc4)cc3c2n1-c1ccc(CC#N)cc1` gave an EC50 in assay [1] of 0.275 µM. Moreover, the 50% inhibitory concentration (IC50) in [2] amounted to 0.11 µM.

Consider `Cc1nc2cnc3ccc(C#Cc4cccnc4)cc3c2n1-c1ccc(C(C)C#N)cc1` (stereo not given), for which the Activity came to 50% in assay [3] and 85% in [5]. The half-inhibitory concentration (IC50) in assay [4] came to 0.117 µM; in assay [6] it was 0.446 µM; in assay [7], 0.035 µM; in [2] it was 0.245 µM; in [8], 0.056 µM. The concentration giving a half-maximal response (EC50) in assay [1] is 0.143 µM.

As to `CC(C)(C#N)c1ccc(-n2cnc3cnc4ccc(C#Cc5cccnc5)cc4c32)cc1`, in [1], the EC50 worked out at 0.446 µM. This compound also showed an IC50 in assay [2] of 0.15 µM.

`CCc1nc2cnc3ccc(C#Cc4cccnc4)cc3c2n1-c1ccc(CC#N)cc1`: the EC50 in assay [1] worked out at 0.4 µM. Besides, in assay [2], the concentration for half-maximal inhibition (IC50) came out at 0.327 µM.

Consider `Cn1c(=O)n(-c2ccc(C(C)(C)C#N)cc2)c2c3cc(C#Cc4cccnc4)ccc3ncc21`, for which the Activity in assay [9] stood at 9%; in assay [10] it was 31%. Also, the IC50 in assay [4] is 0.382 µM; in [6], 2.34 µM; in assay [7] it was 0.201 µM; in assay [2] it was more than 25 µM; in assay [8] it was 0.072 µM. Also, the midpoint of the response in [1], the EC50, lay at 0.013 µM.

For the compound `N#CCc1ccc(-n2cnc3cnc4ccc(C#Cc5cccnc5)cc4c32)cc1`, the inhibition worked out at 0% in [11] and 24% in [12]. Also, the IC50 in assay [4] was 0.067 µM; in [6] it was 0.432 µM; in assay [7], 0.098 µM; in [2], 0.034 µM; in assay [8] it was 0.064 µM. The EC50 in [1] came to 0.416 µM.

Broadly, the EC50 is the concentration at which the effect is half-maximal. The IC50 is the concentration that inhibits the measured activity by half. For orientation: inhibition means how much of the control response was suppressed.
